Measurements taken from ChEMBL document CHEMBL4808168, “The Discovery of Two Novel Classes of 5,5-Bicyclic Nucleoside-Derived PRMT5 Inhibitors for the Treatment of Cancer” (J Med Chem, 2021).
Converted amounts (≈) assume the structure as drawn.

Columns and labels:
[1] = Solubility of the compound in FaSSIF at pH 7 at 200 uM incubated for 24 hrs by UV-vis detection based HPLC analysis; type: physicochemical
[2] = Solubility of the compound in […] at pH 2 at 200 uM incubated for 24 hrs by UV-vis detection based HPLC analysis; type: physicochemical
Summary of the method: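 10 mM DMSO stock added to 10 mM potassium phosphate buffer at pH 2 or pH 7, or FaSSIF pH 6.5, to 200 μM total; 24 h equilibration, filtration, then reverse-phase HPLC with UV–vis detection.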

[3] = test system: Z-138; assay: Antiproliferative activity against human Z138 cells incubated for 10 days by cell titer-glo assay; type: functional, cell-based; conditions: Z-138, 240 h
[4] = MRT in rat; type: ADME; conditions: in vivo
[5] = Unbound clearance in rat; type: ADME; conditions: in vivo
[6] = Oral bioavailability in rat; type: ADME, organism-based; conditions: in vivo
[7] = biological target: Protein arginine N-methyltransferase 5 (Homo sapiens, UniProt O14744); assay: Inhibition of PRMT5 (unknown origin) assessed as inhibition of symmetric dimethylation of arginine incubated for 3 days by fluorescence based cellular target engagement assay
Summary of the method: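 MCF-7 cells (4000/well, collagen-coated plates) in EMEM with 0.01 mg/mL insulin and 10% FBS; 10-point 1:3 titration from 10,000 nM; 3 days at 37 °C/5% CO2; fixed, permeabilized, anti-SDMA antibody, then Alexa488 anti-rabbit IgG plus Hoechst; nuclear fluorescence by high-content imaging versus DMSO; EC50 by four-parameter robust fit.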

[8] = Plasma clearance in rat; type: ADME
[9] = Unbound volume of distribution in rat; type: ADME; conditions: in vivo

Sequence of Protein arginine N-methyltransferase 5 (O14744 whole entry): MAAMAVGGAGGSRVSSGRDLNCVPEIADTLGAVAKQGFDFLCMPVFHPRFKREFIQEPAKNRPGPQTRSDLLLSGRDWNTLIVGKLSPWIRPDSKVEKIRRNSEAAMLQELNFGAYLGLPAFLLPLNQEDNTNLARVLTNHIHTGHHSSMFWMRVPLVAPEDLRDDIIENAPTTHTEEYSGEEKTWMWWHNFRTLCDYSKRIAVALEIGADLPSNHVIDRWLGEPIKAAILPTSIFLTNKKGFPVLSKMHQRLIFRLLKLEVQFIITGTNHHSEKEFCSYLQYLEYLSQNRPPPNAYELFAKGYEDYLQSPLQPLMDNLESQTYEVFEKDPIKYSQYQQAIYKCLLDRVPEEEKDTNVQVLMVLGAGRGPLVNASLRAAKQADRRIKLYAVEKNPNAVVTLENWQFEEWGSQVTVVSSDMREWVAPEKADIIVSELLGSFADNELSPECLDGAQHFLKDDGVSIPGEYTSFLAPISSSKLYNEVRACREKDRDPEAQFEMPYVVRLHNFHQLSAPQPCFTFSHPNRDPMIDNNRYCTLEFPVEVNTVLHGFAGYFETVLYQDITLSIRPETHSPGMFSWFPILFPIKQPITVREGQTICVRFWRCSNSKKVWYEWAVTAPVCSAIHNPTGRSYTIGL

Nc1nc2cc(O[C@H]3CC[C@@]4(O)[C@@H]3O[C@@H](n3ccc5c(N)ncnc53)[C@@H]4O)ccc2cc1Cl
solubility at 24 h, 200 µM [1]: < 1 µM
solubility at 24 h, 200 µM [2]: 158 µM (≈ 74.1 µg/mL)
EC50 [3]: 7.5 nM
MRT [4]: 1.4 h
CL free [5]: 412 mL/min/kg
bioavailability [6]: 2%
EC50 [7]: 1.2 nM
clearance [8]: 22 mL/min/kg
Vdu [9]: 34 L/kg

Cc1cn([C@@H]2C[C@@H]3[C@H](Cc4ccc5cc(F)c(N)nc5c4)CC[C@]3(O)[C@H]2O)c2ncnc(N)c12
solubility at 24 h, 200 µM [1]: 66 µM (≈ 30.5 µg/mL)
solubility at 24 h, 200 µM [2]: 146 µM (≈ 67.5 µg/mL)
EC50 [3]: 3.7 nM
MRT [4]: 1.1 h
CL free [5]: 788 mL/min/kg
bioavailability [6]: 10%
EC50 [7]: 0.97 nM
clearance [8]: 38 mL/min/kg
Vdu [9]: 50 L/kg

Nc1nc2cc(C[C@@H]3CC[C@@]4(O)[C@@H]3O[C@@H](n3ccc5c(N)ncnc53)[C@@H]4O)ccc2cc1F
solubility at 24 h, 200 µM [1]: 142 µM (≈ 64 µg/mL)
solubility at 24 h, 200 µM [2]: 163 µM (≈ 73.4 µg/mL)
EC50 [3]: 8.3 nM
MRT [4]: 1.3 h
CL free [5]: 1029 mL/min/kg
bioavailability [6]: 28%
EC50 [7]: 2.3 nM
clearance [8]: 18 mL/min/kg
Vdu [9]: 111 L/kg

Nc1nc2cc(C[C@@H]3CC[C@@]4(O)[C@@H]3O[C@@H](n3ccc5c(N)ncnc53)[C@@H]4O)cc(F)c2cc1F
solubility at 24 h, 200 µM [1]: 83 µM (≈ 38.9 µg/mL)
solubility at 24 h, 200 µM [2]: 171 µM (≈ 80.1 µg/mL)
EC50 [3]: 5.6 nM
MRT [4]: 2.1 h
CL free [5]: 430 mL/min/kg
bioavailability [6]: 29%
EC50 [7]: 1.7 nM
clearance [8]: 25 mL/min/kg
Vdu [9]: 54 L/kg

CNc1ncnc2c1ccn2[C@@H]1O[C@@H]2[C@H](Cc3ccc4cc(Br)c(N)nc4c3)CC[C@]2(O)[C@H]1O
EC50 [3]: 16 nM
MRT [4]: 1 h
CL free [5]: 900 mL/min/kg
bioavailability [6]: 20%
EC50 [7]: 9.9 nM
clearance [8]: 31 mL/min/kg
Vdu [9]: 52 L/kg

Cc1ncnc2c1ccn2[C@@H]1O[C@@H]2[C@@H](Oc3ccc4cc(Cl)c(N)nc4c3)CC[C@]2(O)[C@H]1O
solubility at 24 h, 200 µM [1]: 2 µM (≈ 0.936 µg/mL)
solubility at 24 h, 200 µM [2]: 160 µM (≈ 74.9 µg/mL)
EC50 [3]: 24 nM
MRT [4]: 1.4 h
CL free [5]: 710 mL/min/kg
bioavailability [6]: 71%
EC50 [7]: 4 nM
clearance [8]: 8 mL/min/kg
Vdu [9]: 59 L/kg

Cc1ncnc2c1ccn2[C@@H]1C[C@@H]2[C@H](Cc3ccc4cc(F)c(N)nc4c3)CC[C@]2(O)[C@H]1O
solubility at 24 h, 200 µM [1]: 94 µM (≈ 42.1 µg/mL)
solubility at 24 h, 200 µM [2]: 157 µM (≈ 70.3 µg/mL)
EC50 [3]: 3.5 nM
MRT [4]: 1.3 h
CL free [5]: 374 mL/min/kg
bioavailability [6]: 77%
EC50 [7]: 0.89 nM
clearance [8]: 24 mL/min/kg
Vdu [9]: 33 L/kg

Nc1nc2cc(C[C@@H]3CC[C@@]4(O)[C@@H]3O[C@@H](n3ccc5c(C6CC6)ncnc53)[C@@H]4O)ccc2cc1Br
EC50 [3]: 67 nM
EC50 [7]: 5.3 nM

Nc1nc2cc(O[C@@H]3CC[C@@]4(O)[C@@H]3O[C@@H](n3ccc5c(N)ncnc53)[C@@H]4O)ccc2cc1Br
EC50 [3]: > 10 nM
EC50 [7]: > 10 nM

Cc1ncnc2c1ccn2[C@@H]1O[C@@H]2[C@H](Cc3ccc4cc(Br)c(N)nc4c3)CC[C@]2(O)[C@H]1O
solubility at 24 h, 200 µM [1]: 21 µM (≈ 10.7 µg/mL)
solubility at 24 h, 200 µM [2]: 186 µM (≈ 94.9 µg/mL)
EC50 [3]: 1.4 nM
MRT [4]: 1.1 h
CL free [5]: 2163 mL/min/kg
bioavailability [6]: 46%
EC50 [7]: < 0.5 nM
clearance [8]: 27 mL/min/kg
Vdu [9]: 148 L/kg

Nc1nc2cc(C[C@@H]3CC[C@@]4(O)[C@@H]3O[C@@H](n3cc(F)c5c(N)ncnc53)[C@@H]4O)ccc2cc1F
solubility at 24 h, 200 µM [1]: 114 µM (≈ 53.4 µg/mL)
solubility at 24 h, 200 µM [2]: 158 µM (≈ 74 µg/mL)
EC50 [3]: 5.6 nM
MRT [4]: 1 h
CL free [5]: 541 mL/min/kg
bioavailability [6]: 24%
EC50 [7]: 4.6 nM
clearance [8]: 60 mL/min/kg
Vdu [9]: 34 L/kg

Cc1ncnc2c1ccn2[C@@H]1O[C@@H]2[C@H](Cc3ccc4cc(F)c(N)nc4c3)CC[C@]2(O)[C@H]1O
solubility at 24 h, 200 µM [1]: 118 µM (≈ 53 µg/mL)
solubility at 24 h, 200 µM [2]: 159 µM (≈ 71.5 µg/mL)
EC50 [3]: 23 nM
MRT [4]: 1 h
CL free [5]: 351 mL/min/kg
bioavailability [6]: 51%
EC50 [7]: 14 nM
clearance [8]: 32 mL/min/kg
Vdu [9]: 20 L/kg

Nc1nc2cc(C[C@@H]3CC[C@@]4(O)[C@@H]3O[C@@H](n3ccc5c(N)ncnc53)[C@@H]4O)ccc2cc1Cl
solubility at 24 h, 200 µM [1]: 60 µM (≈ 28 µg/mL)
solubility at 24 h, 200 µM [2]: 159 µM (≈ 74.2 µg/mL)
EC50 [3]: 3.2 nM
MRT [4]: 1.3 h
CL free [5]: 1045 mL/min/kg
bioavailability [6]: 8%
EC50 [7]: 1.2 nM
clearance [8]: 46 mL/min/kg
Vdu [9]: 79 L/kg

Cc1nc(N)c2ccn([C@@H]3C[C@@H]4[C@H](Cc5ccc6cc(F)c(N)nc6c5)CC[C@]4(O)[C@H]3O)c2n1
solubility at 24 h, 200 µM [1]: 123 µM (≈ 56.9 µg/mL)
solubility at 24 h, 200 µM [2]: 149 µM (≈ 68.9 µg/mL)
EC50 [3]: 4.1 nM
MRT [4]: 3.2 h
CL free [5]: 789 mL/min/kg
bioavailability [6]: 17%
EC50 [7]: 1.5 nM
clearance [8]: 9 mL/min/kg
Vdu [9]: 150 L/kg

Cc1ncnc2c1ccn2[C@@H]1O[C@@H]2[C@@H](Oc3ccc4cc(F)c(N)nc4c3)CC[C@]2(O)[C@H]1O
solubility at 24 h, 200 µM [1]: 116 µM (≈ 52.4 µg/mL)
solubility at 24 h, 200 µM [2]: 152 µM (≈ 68.6 µg/mL)
EC50 [3]: 172 nM
MRT [4]: 1.5 h
CL free [5]: 345 mL/min/kg
EC50 [7]: 38 nM
clearance [8]: 16 mL/min/kg
Vdu [9]: 30 L/kg

Cc1cc2ccc(C[C@@H]3CC[C@@]4(O)[C@@H]3O[C@@H](n3ccc5c(N)ncnc53)[C@@H]4O)cc2nc1N
solubility at 24 h, 200 µM [1]: 137 µM (≈ 61.2 µg/mL)
solubility at 24 h, 200 µM [2]: 151 µM (≈ 67.4 µg/mL)
EC50 [3]: 0.77 nM
MRT [4]: 0.8 h
CL free [5]: 523 mL/min/kg
EC50 [7]: 3.2 nM
clearance [8]: 106 mL/min/kg
Vdu [9]: 24 L/kg

Cc1ncnc2c1ccn2[C@@H]1O[C@@H]2[C@H](Cc3ccc4ccc(N)nc4c3)CC[C@]2(O)[C@H]1O
solubility at 24 h, 200 µM [1]: 164 µM (≈ 70.8 µg/mL)
solubility at 24 h, 200 µM [2]: 181 µM (≈ 78.1 µg/mL)
EC50 [3]: < 0.5 nM
MRT [4]: 1.7 h
CL free [5]: 648 mL/min/kg
EC50 [7]: 9.9 nM
clearance [8]: 101 mL/min/kg
Vdu [9]: 68 L/kg

Nc1nc2cc(C[C@@H]3CC[C@@]4(O)[C@@H]3O[C@@H](n3ccc5c(N)ncnc53)[C@@H]4O)c(F)cc2cc1F
solubility at 24 h, 200 µM [1]: 110 µM (≈ 51.5 µg/mL)
solubility at 24 h, 200 µM [2]: 156 µM (≈ 73.1 µg/mL)
EC50 [3]: 20 nM
MRT [4]: 1.6 h
CL free [5]: 844 mL/min/kg
bioavailability [6]: 30%
EC50 [7]: 2.8 nM
clearance [8]: 40 mL/min/kg
Vdu [9]: 80 L/kg

Nc1nc2cc(O[C@H]3CC[C@@]4(O)[C@@H]3O[C@@H](n3ccc5c(N)ncnc53)[C@@H]4O)ccc2cc1F
solubility at 24 h, 200 µM [1]: < 1 µM
solubility at 24 h, 200 µM [2]: 158 µM (≈ 71.5 µg/mL)
EC50 [3]: 27 nM
MRT [4]: 0.6 h
CL free [5]: 289 mL/min/kg
EC50 [7]: 0.9 nM
clearance [8]: 49 mL/min/kg
Vdu [9]: 11 L/kg

Nc1nc2cc(O[C@H]3CC[C@@]4(O)[C@@H]3O[C@@H](n3ccc5cncnc53)[C@@H]4O)ccc2cc1Br
EC50 [3]: 20 nM
EC50 [7]: 32 nM

Cc1ncnc2c1ccn2[C@@H]1C[C@@H]2[C@@H](Cc3ccc4cc(F)c(N)nc4c3)CC[C@]2(O)[C@H]1O
EC50 [3]: 63 nM
EC50 [7]: 11 nM

Cc1ncnc2c1ccn2[C@@H]1O[C@@H]2[C@@H](Cc3ccc4cc(Cl)c(N)nc4c3)CC[C@]2(O)[C@H]1O
EC50 [3]: 26 nM
EC50 [7]: 21 nM
